Reference: ChEMBL document CHEMBL2062515, “Synthesis and evaluation of novel radioligands for positron emission tomography imaging of metabotropic glutamate receptor subtype 1 (mGluR1) in rodent brain” (J Med Chem, 2012)
The source made the active and inactive calls. The rule behind the calls is not given here.

Columns and labels:
[1] = target: Metabotropic glutamate receptor 1 (Rattus norvegicus) (UniProt P23385); assay: Binding affinity to mGluR1 in Sprague-Dawley rat cerebellum at 0.4 MBq after 30 mins by autoradiography in presence of JNJ16259685
[2] = target: Metabotropic glutamate receptor 1 (Rattus norvegicus) (UniProt P23385); assay: Binding affinity to mGluR1 in Sprague-Dawley rat thalamus at 0.4 MBq after 30 mins by autoradiography
Method in brief: (§1)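 Sections were 20 μm rat brain slices, preincubated 20 min at room temperature in 50 mM Tris-HCl pH 7.4 containing 1.2 mM MgCl₂ and 2 mM CaCl₂. Incubation was 30 min at room temperature with an ¹⁸F radioligand at 0.4 MBq (5 pM or 4 pM), with or without JNJ-16259685 (1 μM). Sections were washed 3 × 5 min in cold buffer, rinsed in cold distilled water and air-dried cold.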

[3] = target: Metabotropic glutamate receptor 5 (Rattus norvegicus, UniProt P31424); assay: Displacement of [11C]-ABP688 from mGluR5 in Sprague-Dawley rat brain homogenates after 1 hr by gamma counting; format: tissue-based
Method in brief: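 mGluR5 competition in same rat brain homogenate, run as mGluR1 assay but with [¹¹C]ABP688-type radioligand: 1 h room temperature incubation, filtration through PEI-treated glass fiber filters, gamma counting, nonlinear regression for IC50.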

[4] = target: Metabotropic glutamate receptor 1 (Rattus norvegicus) (UniProt P23385); assay: Binding affinity to mGluR1 in Sprague-Dawley rat striatum at 0.4 MBq after 30 mins by autoradiography; method in brief: as §1
[5] = target: Metabotropic glutamate receptor 1 (Rattus norvegicus, UniProt P23385); assay: Displacement of 4-[18F]fluoro-N-[4-(6-(isopropylamino)pyrimidin-4-yl)-1,3-thiazol-2-yl]-N-methylbenzamide from mGluR1 in Sprague-Dawley rat brain homogenates after 1 hr; format: tissue-based
Method in brief: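 Rat whole-brain homogenate (washed pellets in 50 mM Tris-HCl pH 7.4, 120 mM NaCl; diluted to 100 mg/mL in Tris-HCl with NaCl, KCl, MgCl₂, CaCl₂) incubated 1 h, room temperature with [¹⁸F]-ligand (3 nM in PBS) and competitor […] in 0.1% DMSO. Filtration on PEI-treated GF/C, gamma counting; Kd by Scatchard; IC50/Ki by nonlinear regression; duplicate, mean SE.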

[6] = target: Metabotropic glutamate receptor 1 (Rattus norvegicus) (UniProt P23385); assay: Binding affinity to mGluR1 in Sprague-Dawley rat brain stem at 0.4 MBq after 30 mins by autoradiography in presence of JNJ16259685; format: tissue-based; conditions: 0.4 M, tested as the 18F-labelled form; method in brief: as §1
[7] = target: Metabotropic glutamate receptor 1 (Rattus norvegicus) (UniProt P23385); assay: Binding affinity to mGluR1 in Sprague-Dawley rat cerebellum at 0.4 MBq after 30 mins by autoradiography
[8] = Lipophilicity, log D of the compound in octanol-phosphate buffer at pH 7.4 by Shake flask method; format: physicochemical
Method in brief: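 Radioligand shaken with n-octanol and 0.1 M sodium phosphate buffer pH 7.4 (3.0 g each), vortex 3 min room temperature, centrifuged 2330g 5 min; phases weighed and counted, octanol repartitioned until constant. LogD = log(cpm/g octanol / cpm/g buffer); triplicate.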

[9] = target: Metabotropic glutamate receptor 1 (Rattus norvegicus) (UniProt P23385); assay: Binding affinity to mGluR1 in Sprague-Dawley rat brain stem at 0.4 MBq after 30 mins by autoradiography; format: tissue-based
[10] = target: Metabotropic glutamate receptor 1 (Rattus norvegicus) (UniProt P23385); assay: Binding affinity to mGluR1 in Sprague-Dawley rat striatum at 0.4 MBq after 30 mins by autoradiography in presence of JNJ16259685; conditions: 0.4 M, tested as the 18F-labelled form; method in brief: as §1
[11] = target: Metabotropic glutamate receptor 1 (Rattus norvegicus) (UniProt P23385); assay: Binding affinity to mGluR1 in Sprague-Dawley rat thalamus at 0.4 MBq after 30 mins by autoradiography in presence of JNJ16259685; conditions: 0.4 M, tested as the 18F-labelled form; method in brief: as §1
[12] = target: Metabotropic glutamate receptor 1 (Rattus norvegicus) (UniProt P23385); assay: Binding affinity to mGluR1 in Sprague-Dawley rat brain stem at 9.2 MBq after 30 mins by autoradiography relative to control in presence of JNJ16259685; format: tissue-based; conditions: 9.2 M, tested as the 11C-labelled form
Method in brief: (§2)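 Rat brain sections (20 μm) were preincubated 20 min at room temperature in 50 mM Tris-HCl pH 7.4 with 1.2 mM MgCl₂ and 2 mM CaCl₂. They were then incubated 30 min at room temperature in fresh buffer with the ¹¹C radioligand (9.2 MBq, 0.5 nM), with or without JNJ-16259685 (1 μM) to define specific binding. Sections were washed 3 × 5 min in cold buffer, dipped in cold water and dried with cold air.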

[13] = target: Metabotropic glutamate receptor 1 (Rattus norvegicus) (UniProt P23385); assay: Binding affinity to mGluR1 in Sprague-Dawley rat thalamus at 9.2 MBq after 30 mins by autoradiography; conditions: 9.2 M, tested as the 11C-labelled form; method in brief: as §2
[14] = target: Metabotropic glutamate receptor 1 (Rattus norvegicus) (UniProt P23385); assay: Binding affinity to mGluR1 in Sprague-Dawley rat brain at 9.2 MBq after 30 mins by autoradiography relative to control in presence of JNJ16259685; format: tissue-based; conditions: 9.2 M, tested as the 11C-labelled form; method in brief: as §2
[15] = target: Metabotropic glutamate receptor 1 (Rattus norvegicus) (UniProt P23385); assay: Binding affinity to mGluR1 in Sprague-Dawley rat thalamus at 9.2 MBq after 30 mins by autoradiography relative to control in presence of JNJ16259685; conditions: 9.2 M, tested as the 11C-labelled form; method in brief: as §2
[16] = target: Metabotropic glutamate receptor 1 (Rattus norvegicus) (UniProt P23385); assay: Binding affinity to mGluR1 in Sprague-Dawley rat cerebellum at 9.2 MBq after 30 mins by autoradiography relative to control in presence of JNJ16259685; conditions: 9.2 M, tested as the 11C-labelled form; method in brief: as §2
[17] = target: Metabotropic glutamate receptor 1 (Rattus norvegicus) (UniProt P23385); assay: Binding affinity to mGluR1 in Sprague-Dawley rat cerebellum at 9.2 MBq after 30 mins by autoradiography; conditions: 9.2 M, tested as the 11C-labelled form; method in brief: as §2
[18] = target: Metabotropic glutamate receptor 1 (Rattus norvegicus) (UniProt P23385); assay: Binding affinity to mGluR1 in Sprague-Dawley rat striatum at 9.2 MBq after 30 mins by autoradiography relative to control in presence of JNJ16259685; conditions: 9.2 M, tested as the 11C-labelled form; method in brief: as §2
[19] = target: Metabotropic glutamate receptor 1 (Rattus norvegicus) (UniProt P23385); assay: Binding affinity to mGluR1 in Sprague-Dawley rat striatum after 30 mins by autoradiography in presence of JNJ16259685; conditions: tested as the 11C-labelled form
[20] = target: Metabotropic glutamate receptor 1 (Rattus norvegicus) (UniProt P23385); assay: Binding affinity to mGluR1 in Sprague-Dawley rat brain stem after 30 mins by autoradiography in presence of JNJ16259685; conditions: tested as the 11C-labelled form
[21] = target: Metabotropic glutamate receptor 1 (Rattus norvegicus) (UniProt P23385); assay: Binding affinity to mGluR1 in Sprague-Dawley rat striatum at 9.2 MBq after 30 mins by autoradiography; conditions: 9.2 M, tested as the 11C-labelled form; method in brief: as §2
[22] = target: Metabotropic glutamate receptor 1 (Rattus norvegicus) (UniProt P23385); assay: Binding affinity to mGluR1 in Sprague-Dawley rat thalamus after 30 mins by autoradiography in presence of JNJ16259685; conditions: tested as the 11C-labelled form
[23] = target: Metabotropic glutamate receptor 1 (Rattus norvegicus) (UniProt P23385); assay: Binding affinity to mGluR1 in Sprague-Dawley rat brain stem at 9.2 MBq after 30 mins by autoradiography; format: tissue-based; conditions: 9.2 M, tested as the 11C-labelled form; method in brief: as §2
[24] = 0.4 M, tested as the 18F-labelled form
[25] = 9.2 M, in the assay text read “9.2 MBq” for “0.4 MBq”, tested as the 11C-labelled form

Sequence of Metabotropic glutamate receptor 5 (P31424 whole entry): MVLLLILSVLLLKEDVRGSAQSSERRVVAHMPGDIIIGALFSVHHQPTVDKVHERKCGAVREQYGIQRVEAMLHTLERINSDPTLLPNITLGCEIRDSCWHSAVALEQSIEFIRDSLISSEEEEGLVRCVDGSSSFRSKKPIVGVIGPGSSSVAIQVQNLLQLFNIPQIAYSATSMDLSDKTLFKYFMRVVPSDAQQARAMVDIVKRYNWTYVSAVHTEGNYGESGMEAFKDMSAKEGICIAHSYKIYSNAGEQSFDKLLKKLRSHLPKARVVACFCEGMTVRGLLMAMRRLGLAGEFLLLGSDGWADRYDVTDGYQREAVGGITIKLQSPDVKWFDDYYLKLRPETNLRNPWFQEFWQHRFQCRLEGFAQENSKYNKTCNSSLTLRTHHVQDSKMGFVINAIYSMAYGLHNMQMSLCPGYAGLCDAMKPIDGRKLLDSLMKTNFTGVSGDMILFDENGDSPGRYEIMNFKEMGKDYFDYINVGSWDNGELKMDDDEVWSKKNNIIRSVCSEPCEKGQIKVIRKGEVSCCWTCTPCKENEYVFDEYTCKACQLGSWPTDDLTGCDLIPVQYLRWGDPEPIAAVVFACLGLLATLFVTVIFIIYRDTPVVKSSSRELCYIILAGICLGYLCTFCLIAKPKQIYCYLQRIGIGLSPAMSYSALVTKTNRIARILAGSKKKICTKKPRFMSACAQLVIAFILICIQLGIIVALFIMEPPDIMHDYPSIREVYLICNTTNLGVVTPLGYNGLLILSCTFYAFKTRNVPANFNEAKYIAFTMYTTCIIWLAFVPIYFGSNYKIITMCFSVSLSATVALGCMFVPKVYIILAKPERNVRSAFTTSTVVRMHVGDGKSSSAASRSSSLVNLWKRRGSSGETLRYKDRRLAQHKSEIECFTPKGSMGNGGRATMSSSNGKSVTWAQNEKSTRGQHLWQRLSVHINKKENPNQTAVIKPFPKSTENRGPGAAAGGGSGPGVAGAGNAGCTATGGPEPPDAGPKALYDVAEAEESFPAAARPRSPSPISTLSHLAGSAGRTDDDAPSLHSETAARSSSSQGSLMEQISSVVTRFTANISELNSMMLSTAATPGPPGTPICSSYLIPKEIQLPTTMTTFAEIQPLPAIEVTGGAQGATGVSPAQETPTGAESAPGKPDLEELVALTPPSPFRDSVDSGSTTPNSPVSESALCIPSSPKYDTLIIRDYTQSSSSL
Sequence of Metabotropic glutamate receptor 1 (P23385 whole entry): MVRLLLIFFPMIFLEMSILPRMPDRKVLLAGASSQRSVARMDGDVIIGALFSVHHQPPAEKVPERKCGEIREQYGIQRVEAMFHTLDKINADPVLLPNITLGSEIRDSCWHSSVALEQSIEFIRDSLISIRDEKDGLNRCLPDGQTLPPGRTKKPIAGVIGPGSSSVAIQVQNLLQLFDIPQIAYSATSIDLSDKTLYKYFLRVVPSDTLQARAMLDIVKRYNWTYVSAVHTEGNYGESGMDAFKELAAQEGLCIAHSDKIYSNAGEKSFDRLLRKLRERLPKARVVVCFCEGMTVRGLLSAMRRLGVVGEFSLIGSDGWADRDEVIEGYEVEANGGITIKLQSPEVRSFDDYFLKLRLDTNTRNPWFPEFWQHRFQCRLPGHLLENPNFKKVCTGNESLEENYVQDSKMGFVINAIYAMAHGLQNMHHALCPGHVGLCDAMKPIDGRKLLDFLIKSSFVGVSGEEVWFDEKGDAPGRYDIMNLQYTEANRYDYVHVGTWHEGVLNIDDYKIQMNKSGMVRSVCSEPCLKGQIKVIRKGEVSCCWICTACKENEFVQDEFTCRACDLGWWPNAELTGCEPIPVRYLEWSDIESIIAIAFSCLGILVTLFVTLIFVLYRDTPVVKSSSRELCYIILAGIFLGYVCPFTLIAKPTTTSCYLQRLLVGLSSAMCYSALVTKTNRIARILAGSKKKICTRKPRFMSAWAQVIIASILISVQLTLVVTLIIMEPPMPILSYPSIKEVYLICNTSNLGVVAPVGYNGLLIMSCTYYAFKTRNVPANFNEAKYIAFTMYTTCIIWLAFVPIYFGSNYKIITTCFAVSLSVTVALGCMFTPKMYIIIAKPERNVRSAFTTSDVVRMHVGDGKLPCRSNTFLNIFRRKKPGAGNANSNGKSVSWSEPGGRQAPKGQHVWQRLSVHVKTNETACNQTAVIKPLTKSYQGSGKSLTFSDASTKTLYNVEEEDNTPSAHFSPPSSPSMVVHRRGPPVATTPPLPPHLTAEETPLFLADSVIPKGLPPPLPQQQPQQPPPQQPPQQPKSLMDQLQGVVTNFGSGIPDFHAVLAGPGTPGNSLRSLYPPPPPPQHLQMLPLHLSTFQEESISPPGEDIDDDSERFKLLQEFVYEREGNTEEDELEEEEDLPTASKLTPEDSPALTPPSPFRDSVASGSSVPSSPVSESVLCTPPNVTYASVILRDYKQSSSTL
Sequence of Metabotropic glutamate receptor 1 (Rattus norvegicus) (P23385 19-1199 limits assumed): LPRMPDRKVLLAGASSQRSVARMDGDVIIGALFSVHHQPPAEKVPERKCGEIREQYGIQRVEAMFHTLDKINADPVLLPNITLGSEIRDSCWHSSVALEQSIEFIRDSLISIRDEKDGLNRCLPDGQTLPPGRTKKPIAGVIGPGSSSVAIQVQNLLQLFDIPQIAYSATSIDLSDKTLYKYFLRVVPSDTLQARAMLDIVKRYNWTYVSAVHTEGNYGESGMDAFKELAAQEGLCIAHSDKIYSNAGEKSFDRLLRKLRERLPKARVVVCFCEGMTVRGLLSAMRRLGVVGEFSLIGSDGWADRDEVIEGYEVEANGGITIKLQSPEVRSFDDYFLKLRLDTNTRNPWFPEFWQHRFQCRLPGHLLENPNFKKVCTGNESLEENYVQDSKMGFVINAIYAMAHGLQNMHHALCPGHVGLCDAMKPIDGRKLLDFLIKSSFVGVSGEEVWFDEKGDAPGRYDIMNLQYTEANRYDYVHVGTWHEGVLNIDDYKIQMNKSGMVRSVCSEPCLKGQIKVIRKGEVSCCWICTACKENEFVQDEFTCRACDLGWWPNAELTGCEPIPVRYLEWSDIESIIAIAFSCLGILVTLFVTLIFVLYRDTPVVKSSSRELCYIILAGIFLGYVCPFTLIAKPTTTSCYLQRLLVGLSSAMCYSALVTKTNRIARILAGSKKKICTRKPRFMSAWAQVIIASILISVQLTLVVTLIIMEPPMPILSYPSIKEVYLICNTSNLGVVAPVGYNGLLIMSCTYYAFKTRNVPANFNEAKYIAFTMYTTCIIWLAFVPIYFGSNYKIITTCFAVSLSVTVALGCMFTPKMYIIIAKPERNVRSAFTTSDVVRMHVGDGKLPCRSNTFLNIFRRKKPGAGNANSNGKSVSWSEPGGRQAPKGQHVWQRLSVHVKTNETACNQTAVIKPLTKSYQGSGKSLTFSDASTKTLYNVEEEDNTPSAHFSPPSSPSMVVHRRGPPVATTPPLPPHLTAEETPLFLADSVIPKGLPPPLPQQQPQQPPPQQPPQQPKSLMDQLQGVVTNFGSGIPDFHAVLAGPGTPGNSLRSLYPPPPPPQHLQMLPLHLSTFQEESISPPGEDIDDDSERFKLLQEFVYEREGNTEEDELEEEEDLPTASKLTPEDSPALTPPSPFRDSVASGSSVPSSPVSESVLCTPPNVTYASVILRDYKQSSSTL

| Activity [1, 24] | Activity [2, 24] | IC50 [3] [nM] | Activity [4, 24] | IC50 [5] [nM] | Ki [5] [nM] | Activity [6] | Activity [7, 24] | logD [8] | Activity [9, 24] | Activity [10] | Activity [11] | further results | SMILES |
| --- | --- | --- | --- | --- | --- | --- | --- | --- | --- | --- | --- | --- | --- |
| inactive | Active | > 10000 | Active | > 10000 | > 5000 | inactive | Active | 2.8 | Active | inactive | inactive |  | CC(C)Nc1cc(-c2csc(N(C)C(=O)c3ccc(OCCCF)cc3)n2)ncn1 |
|  |  | > 10000 |  | 32.7 | 12.6 |  |  | 2.57 |  |  |  | Activity [1, 25]: inactive; Activity [12]: 30%; Activity [2, 25]: Active; Activity [4, 25]: Active; Activity [13]: Active; Activity [14]: > 70%; Activity [15]: 30%; Activity [16]: 30%; Activity [17]: Active; Activity [7, 25]: Active; Activity [18]: 30%; Activity [19]: inactive; Activity [20]: inactive; Activity [21]: Active; Activity [22]: inactive; Activity [9, 25]: Active; Activity [23]: Active | COc1ccc(C(=O)N(C)c2nc(-c3cc(NC(C)C)ncn3)cs2)cc1 |
|  |  | > 10000 |  | 13.9 | 5.4 |  |  | 1.45 |  |  |  |  | CC(C)Nc1cc(-c2csc(N(C)C(=O)c3ccc(F)cc3)n2)ncn1 |
| inactive | Active | > 10000 | Active | 395 | 153 | inactive | Active | 2.59 | Active | inactive | inactive |  | CC(C)Nc1cc(-c2csc(N(C)C(=O)c3ccc(OCCF)cc3)n2)ncn1 |
